Measurements from ChEMBL document CHEMBL3425499, “Iridoid glycosides from Barleria lupulina” (J Nat Prod, 2015).
Converted amounts (≈) assume the structure as drawn. The source made the active and inactive calls. No cut-off for these calls is given here.

Columns and labels:
MDA-MB-231 = test: Cytotoxicity against Stat3-activated human MDA-MB-231 cells assessed as growth inhibition at 20 ug/ml after 72 hrs by CyQuant assay; format: functional, cell-based
How it was run: (§1)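 Cells were seeded at 1000 per well and grown 24 h. They were then exposed to 20 μg/mL compound for 72 h. Viability was measured by the CyQuant assay following the kit instructions and expressed relative to DMSO-treated control cells.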

U-251 = test: Cytotoxicity against Stat3-activated human U251MG cells assessed as growth inhibition at 20 ug/ml after 72 hrs by CyQuant assay; format: functional, cell-based; how it was run: as §1
NIH3T3 = test: Cytotoxicity against mouse NIH/3T3 cells assessed as growth inhibition at 20 ug/ml after 72 hrs by CyQuant assay
[1] = Antioxidant activity assessed as DPPH free radical scavenging activity measured as decoloration of a MeOH solution after 10 mins by spectrophotometry; format: physicochemical
How it was run: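 Compounds were dissolved in MeOH at various concentrations and mixed with a methanolic DPPH solution. Mixtures were held 10 min in the dark, then remaining DPPH was read as absorbance at 517 nm. Scavenging was calculated against a blank of DPPH plus solvent, taken as 100%.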

Row | SMILES | inhibition (MDA-MB-231) | inhibition (U-251) | inhibition (NIH3T3) | IC50 [1] [µg/mL]
1 | COC(=O)C1=CO[C@@H](O[C@@H]2O[C@H](COC=O)[C@@H](O)[C@H](O)[C@H]2O)[C@H]2[C@@H]1[C@H](OC(C)=O)C[C@]2(C)OC(C)=O | inactive | inactive | inactive | –
2 | CC(=O)O[C@@]1(C)C[C@@H](O)[C@@H]2C(C(=O)O)=CO[C@@H](O[C@@H]3O[C@H](CO)[C@@H](O)[C@H](O)[C@H]3O)[C@@H]21 | inactive | inactive | inactive | –
3 | COC(=O)C1=CO[C@@H](O[C@@H]2O[C@H](CO)[C@@H](O)[C@H](O)[C@H]2O)[C@H]2[C@@H]1[C@H](O)C[C@]2(C)OC(C)=O [BARLERIN] | inactive | inactive | inactive | 110.3 (≈ 246 µM)
4 | C[C@]1(O)C[C@@H](O)[C@@H]2C(C(=O)O)=CO[C@@H](O[C@@H]3O[C@H](CO)[C@@H](O)[C@H](O)[C@H]3O)[C@@H]21 [SHANZHISIDE] | inactive | inactive | inactive | 78.6 (≈ 200 µM)
5 | O=C(O)c1cc(O)c(O)c(O)c1 [GALLIC ACID] | – | – | – | 2.79 (≈ 16.4 µM)
6 | COC(=O)C1=CO[C@@H](O[C@@H]2O[C@H](CO)[C@@H](O)[C@H](O)[C@H]2O)[C@H]2[C@@H]1[C@H](OC(C)=O)C[C@]2(C)OC(C)=O | inactive | inactive | inactive | –
7 | O=C1O[C@H]([C@@H](O)CO)C(O)=C1O [ASCORBIC ACID] | – | – | – | 7.63 (≈ 43.3 µM)
8 | COC(=O)C1=CO[C@@H](O[C@@H]2O[C@H](COC=O)[C@@H](O)[C@H](O)[C@H]2O)[C@H]2[C@@H]1[C@H](O)C[C@]2(C)OC(C)=O | inactive | inactive | inactive | –
9 | O=c1c(O)c(-c2ccc(O)c(O)c2)oc2cc(O)cc(O)c12 [QUERCETIN] | – | – | – | 9.52 (≈ 31.5 µM)
10 | C[C@]1(O)C[C@@H](OC=O)[C@@H]2C(C(=O)O)=CO[C@@H](O[C@@H]3O[C@H](CO)[C@@H](O)[C@H](O)[C@H]3O)[C@@H]21 | inactive | inactive | inactive | –
11 | COC(=O)C1=CO[C@@H](O[C@@H]2O[C@H](CO)[C@@H](O)[C@H](O)[C@H]2O)[C@H]2[C@@H]1[C@H](OC(=O)/C=C/c1ccc(O)cc1)C[C@]2(C)OC(C)=O | – | – | – | 486.5 (≈ 818 µM)
12 | COc1ccc(/C=C/C(=O)O[C@@H]2C[C@](C)(OC(C)=O)[C@H]3[C@H](O[C@@H]4O[C@H](CO)[C@@H](O)[C@H](O)[C@H]4O)OC=C(C(=O)O)[C@H]32)cc1 | inactive | inactive | inactive | –
13 | COC(=O)C1=CO[C@@H](O[C@@H]2O[C@H](CO)[C@@H](O)[C@H](O)[C@H]2O)[C@H]2[C@@H]1[C@H](OC(C)=O)C[C@]2(C)O | inactive | inactive | inactive | 286.4 (≈ 639 µM)
14 | COc1ccc(/C=C\C(=O)O[C@@H]2C[C@](C)(OC(C)=O)[C@H]3[C@H](O[C@@H]4O[C@H](CO)[C@@H](O)[C@H](O)[C@H]4O)OC=C(C(=O)O)[C@H]32)cc1 | inactive | inactive | inactive | –
15 | C[C@]1(O)C[C@@H](O)[C@@H]2C(C(=O)O)=CO[C@@H](O[C@@H]3O[C@H](COC=O)[C@@H](O)[C@H](O)[C@H]3O)[C@@H]21 | inactive | inactive | inactive | –
16 | C[C@]1(O)CC[C@@H]2C(C(=O)O)=CO[C@@H](O[C@@H]3O[C@H](CO)[C@@H](O)[C@H](O)[C@H]3O)[C@@H]21 | inactive | inactive | inactive | –
17 | COC(=O)C1=CO[C@@H](O[C@@H]2O[C@H](CO)[C@@H](O)[C@H](O)[C@H]2O)[C@@H]2[C@@](C)(OC(C)=O)CC[C@]12O | inactive | inactive | inactive | –
18 | COC(=O)C1=CO[C@@H](O[C@@H]2O[C@H](CO)[C@@H](O)[C@H](O)[C@H]2O)[C@H]2[C@@H]1[C@H](O)C[C@]2(C)O [SHANZHISIDE METHYL ESTER] | inactive | inactive | inactive | 97.5 (≈ 240 µM)
